24 compounds from ChEMBL document CHEMBL1141661, “Synthesis and anti-mycobacterial activity of (E)-N'-(monosubstituted-benzylidene)isonicotinohydrazide derivatives” (Eur J Med Chem, 2008) can be followed below.

The subject of data set [1] is Mycobacterium tuberculosis. As to the kind of experiment: Antimycobacterial activity against rifampin and isoniazid-susceptible Mycobacterium tuberculosis H37Rv ATCC 27294 after 5 days by Alamar blue assay. The class given is functional. The note with it: 120 h. Put shortly: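 Microplate Alamar Blue assay in Middlebrook 7H9 broth; compounds serially diluted on the plate, final concentrations […]. Plates sealed and incubated 37 °C for 5 days, then 1:1 Alamar Blue reagent/10% Tween 80 added and incubated a further 24 h. Blue scored as no growth, pink as growth; MIC is the lowest concentration preventing the blue-to-pink change.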

Data set [2] in a line: Cytotoxicity against mouse macrophages assessed as cell viability at 0.1 ug/mL after 18 hrs by MTT assay. The class given is cell-based, Macrophage. The note with it: read-out: Activity. The essentials:
(§1)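 Murine macrophages plated at 2.5 × 10⁶ cells/mL and held 1 h at 37 °C under 5% CO₂. Nonadherent cells were then flushed off with RPMI 1640. Adherent cells were exposed in triplicate to compound at 0.1, 1.0, 10.0 or 100, medium alone (live control) or 3% tween 20 (dead control). After 18 h MTT was added for 4 h. Formazan was dissolved in DMSO and A540 read.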

Data set [3] is described as follows: Cytotoxicity against mouse macrophages assessed as cell viability at 1 ug/mL after 18 hrs by MTT assay. The class given is cell-based, Macrophage. The note with it: read-out: Activity. The essentials:
as §1

Data set [4] can be described thus: Cytotoxicity against mouse macrophages assessed as cell viability at 10 ug/mL after 18 hrs by MTT assay. The class given is cell-based, Macrophage. The note with it: read-out: Activity. The essentials: as §1
The nature of data set [5]: Cytotoxicity against mouse macrophages assessed as cell viability at 100 ug/mL after 18 hrs by MTT assay. The class given is cell-based, Macrophage. The note with it: read-out: Activity. The essentials:
as §1

≈ marks a conversion by molar mass, not a printed value.

In data set [1], `O=C(N/N=C/c1ccccc1F)c1ccncc1` gave a minimum inhibitory concentration (MIC) of 3.12 µg/mL (≈ 12.8 µM).
The compound `O=C(N/N=C/c1cccc(F)c1)c1ccncc1` showed an MIC in data set [1] of 3.12 µg/mL (≈ 12.8 µM).
In data set [1], `O=C(N/N=C/c1cccc(O)c1)c1ccncc1` displayed an MIC of 1.25 µg/mL (≈ 5.18 µM).
Still for that read-out and setting: the same measure for `N#Cc1ccc(/C=N/NC(=O)c2ccncc2)cc1`: 5 µg/mL (≈ 20 µM).
On the same count and under the same terms, the same measure for `O=C(N/N=C/c1ccccc1Br)c1ccncc1`: 5 µg/mL (≈ 16.4 µM).
For the compound `COc1ccc(/C=N/NC(=O)c2ccncc2)cc1`, inhibition of growth in data set [1] (MIC) required 5 µg/mL (≈ 19.6 µM).
Compound `N#Cc1ccccc1/C=N/NC(=O)c1ccncc1` showed an MIC in data set [1] of 0.62 µg/mL (≈ 2.48 µM). Moreover, the viability at 18 h, 0.1 ug/mL in data set [2] was found to be 100%. The viability at 18 h, 1 ug/mL in data set [3] was determined as 100%. Besides, the viability at 18 h, 10 ug/mL in data set [4] amounted to 100%. Besides, the viability at 18 h, 100 ug/mL in data set [5] amounted to 95%.
As to `COc1cccc(/C=N/NC(=O)c2ccncc2)c1`, the minimum inhibitory concentration (MIC) in data set [1] amounted to 5 µg/mL (≈ 19.6 µM).
On to `O=C(N/N=C/c1ccccc1Cl)c1ccncc1`, for which it took 1.25 µg/mL (≈ 4.81 µM) to inhibit growth in data set [1] (MIC). Compared with the last compound, the MIC is about 4-fold lower.
In turn, `N#Cc1cccc(/C=N/NC(=O)c2ccncc2)c1` displayed a minimal inhibitory concentration (MIC) in data set [1] of 1.25 µg/mL (≈ 4.99 µM).
The same measure, in the same setting: the same measure for `O=C(N/N=C/c1cccc(Br)c1)c1ccncc1`: 2.5 µg/mL (≈ 8.22 µM); for `O=C(N/N=C/c1ccc(Br)cc1)c1ccncc1`: 5 µg/mL (≈ 16.4 µM); for `O=C(N/N=C/c1cccc([N+](=O)[O-])c1)c1ccncc1`: 5 µg/mL (≈ 18.5 µM).
For the compound `O=C(N/N=C/c1ccc(Cl)cc1)c1ccncc1`, in data set [1], the MIC stood at 0.31 µg/mL (≈ 1.19 µM). Moreover, in data set [2], the viability at 18 h, 0.1 ug/mL is 100%. Further, the viability at 18 h, 1 ug/mL in data set [3] came to 97%. Also, the viability at 18 h, 10 ug/mL in data set [4] stood at 97%. For the same compound, the viability at 18 h, 100 ug/mL in data set [5] was 96%.
In turn, `O=C(N/N=C/c1ccc(F)cc1)c1ccncc1` gave a minimal inhibitory concentration (MIC) in data set [1] of 0.31 µg/mL (≈ 1.27 µM). Further, in data set [2], the viability at 18 h, 0.1 ug/mL came out at 100%. In data set [3], the viability at 18 h, 1 ug/mL was determined as 100%. Moreover, the viability at 18 h, 10 ug/mL in data set [4] amounted to 97%. For the same compound, the viability at 18 h, 100 ug/mL in data set [5] turned out to be 96%.
As for `CCOc1ccccc1/C=N/NC(=O)c1ccncc1`, the lowest concentration to inhibit growth in data set [1] (MIC) was 1.25 µg/mL (≈ 4.64 µM).
The same measure, in the same setting: to `CCOc1cccc(/C=N/NC(=O)c2ccncc2)c1` belongs 1.25 µg/mL (≈ 4.64 µM).
`COc1ccccc1/C=N/NC(=O)c1ccncc1` returned a minimum inhibitory concentration (MIC) in data set [1] of 0.31 µg/mL (≈ 1.21 µM). For the same compound, the viability at 18 h, 0.1 ug/mL in data set [2] turned out to be 100%. In addition, in data set [3], the viability at 18 h, 1 ug/mL stood at 100%. Besides, the viability at 18 h, 10 ug/mL in data set [4] turned out to be 100%. Further, the viability at 18 h, 100 ug/mL in data set [5] amounted to 98%.
`O=C(N/N=C/c1ccccc1[N+](=O)[O-])c1ccncc1`: in data set [1], the MIC was found to be 5 µg/mL (≈ 18.5 µM).
On the same count and under the same terms, the same measure for `NNC(=O)c1ccncc1` [ISONIAZID]: 0.2 µg/mL (≈ 1.46 µM).
In data set [1], `O=C(N/N=C/c1cccc(Cl)c1)c1ccncc1` [N'-(3-CHLOROBENZYLIDENE)ISONICOTINOHYDRAZIDE] displayed a minimal inhibitory concentration (MIC) of 0.31 µg/mL (≈ 1.19 µM). Besides, the viability at 18 h, 0.1 ug/mL in data set [2] stood at 100%. Moreover, in data set [3], the viability at 18 h, 1 ug/mL was 100%. Also, in data set [4], the viability at 18 h, 10 ug/mL came out at 100%. In addition, the viability at 18 h, 100 ug/mL in data set [5] came out at 100%.
Turning to `O=C(N/N=C/c1ccc([N+](=O)[O-])cc1)c1ccncc1` [N'-(4-NITROBENZYLIDENE)ISONICOTINOHYDRAZIDE], the lowest concentration to inhibit growth in data set [1] (MIC) was 1.25 µg/mL (≈ 4.63 µM).
On the same count and under the same terms, to `O=C(N/N=C/c1ccccc1)c1ccncc1` [N'-BENZYLIDENE ISONICOTINOHYDRAZIDE] belongs 3.12 µg/mL (≈ 13.9 µM); to `CO[C@H]1/C=C/O[C@@]2(C)Oc3c(C)c(O)c4c(O)c(c(/C=N/N5CCN(C)CC5)c(O)c4c3C2=O)NC(=O)/C(C)=C\C=C\[C@H](C)[C@H](O)[C@@H](C)[C@@H](O)[C@@H](C)[C@H](OC(C)=O)[C@@H]1C` [RIFAMPIN], 1 µg/mL (≈ 1.22 µM).
